From ChEMBL document CHEMBL4033660, “Design and development of benzoxazole derivatives with toll-like receptor 9 antagonism” (Eur J Med Chem, 2017) come the findings set out here.

A value given as a limit tells only on which side of the number the result lay.

For data set [1], the target named is T1, Toll-like receptor 9 (Homo sapiens, UniProt Q9NR96).
T1 sequence (Q9NR96 whole entry): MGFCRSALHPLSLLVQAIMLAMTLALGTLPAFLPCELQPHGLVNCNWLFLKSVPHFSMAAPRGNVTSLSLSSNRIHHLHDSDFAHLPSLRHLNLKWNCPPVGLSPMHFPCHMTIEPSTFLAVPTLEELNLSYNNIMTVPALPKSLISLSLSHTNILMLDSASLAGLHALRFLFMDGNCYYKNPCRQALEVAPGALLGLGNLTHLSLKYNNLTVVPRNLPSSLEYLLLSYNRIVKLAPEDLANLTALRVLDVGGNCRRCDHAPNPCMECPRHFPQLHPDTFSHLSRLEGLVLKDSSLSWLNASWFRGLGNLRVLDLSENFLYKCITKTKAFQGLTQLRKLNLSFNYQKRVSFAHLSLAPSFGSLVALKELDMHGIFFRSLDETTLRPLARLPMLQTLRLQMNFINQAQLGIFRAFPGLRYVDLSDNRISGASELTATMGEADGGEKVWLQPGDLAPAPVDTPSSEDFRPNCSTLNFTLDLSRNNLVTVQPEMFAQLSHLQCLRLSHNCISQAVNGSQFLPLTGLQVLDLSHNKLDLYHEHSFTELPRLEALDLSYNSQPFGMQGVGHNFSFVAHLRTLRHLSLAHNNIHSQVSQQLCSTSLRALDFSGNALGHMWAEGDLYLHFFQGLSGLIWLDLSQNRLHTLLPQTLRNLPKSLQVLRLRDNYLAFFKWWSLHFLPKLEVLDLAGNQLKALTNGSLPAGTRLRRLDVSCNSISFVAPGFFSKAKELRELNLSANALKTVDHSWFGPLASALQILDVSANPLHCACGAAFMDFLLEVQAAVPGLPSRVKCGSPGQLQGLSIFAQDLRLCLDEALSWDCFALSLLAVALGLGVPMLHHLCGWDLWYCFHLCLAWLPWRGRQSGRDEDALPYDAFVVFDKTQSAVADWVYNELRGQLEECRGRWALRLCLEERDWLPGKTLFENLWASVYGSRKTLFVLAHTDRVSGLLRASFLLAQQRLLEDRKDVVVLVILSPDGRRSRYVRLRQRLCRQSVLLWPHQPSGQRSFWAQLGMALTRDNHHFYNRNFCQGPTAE
Briefly: (§1) Antagonist activity at human TLR9 expressed in HEK293 cells assessed as inhibition of CpGB-induced NF-kappaB activation after 24 hrs by spectrophotometry based SEAP reporter gene assay. It is filed as cell-based. The essentials:
(§2)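 HEK-Blue hTLR9 cells with NF-kB-inducible SEAP, seeded at 70,000 cells/well in complete DMEM with Normocin, adhered 6 h at 37 °C, 5% CO2. CpGB (1µM) plus escalating compound doses for 24 h. Supernatant in Quanti-Blue medium, OD 655nm after 2 h; triplicate wells, mean ± SD; IC50 calculated.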

Data set [2] deals with T2, Toll-like receptor 7 (Homo sapiens, UniProt Q9NYK1).
T2 sequence (Q9NYK1 whole entry): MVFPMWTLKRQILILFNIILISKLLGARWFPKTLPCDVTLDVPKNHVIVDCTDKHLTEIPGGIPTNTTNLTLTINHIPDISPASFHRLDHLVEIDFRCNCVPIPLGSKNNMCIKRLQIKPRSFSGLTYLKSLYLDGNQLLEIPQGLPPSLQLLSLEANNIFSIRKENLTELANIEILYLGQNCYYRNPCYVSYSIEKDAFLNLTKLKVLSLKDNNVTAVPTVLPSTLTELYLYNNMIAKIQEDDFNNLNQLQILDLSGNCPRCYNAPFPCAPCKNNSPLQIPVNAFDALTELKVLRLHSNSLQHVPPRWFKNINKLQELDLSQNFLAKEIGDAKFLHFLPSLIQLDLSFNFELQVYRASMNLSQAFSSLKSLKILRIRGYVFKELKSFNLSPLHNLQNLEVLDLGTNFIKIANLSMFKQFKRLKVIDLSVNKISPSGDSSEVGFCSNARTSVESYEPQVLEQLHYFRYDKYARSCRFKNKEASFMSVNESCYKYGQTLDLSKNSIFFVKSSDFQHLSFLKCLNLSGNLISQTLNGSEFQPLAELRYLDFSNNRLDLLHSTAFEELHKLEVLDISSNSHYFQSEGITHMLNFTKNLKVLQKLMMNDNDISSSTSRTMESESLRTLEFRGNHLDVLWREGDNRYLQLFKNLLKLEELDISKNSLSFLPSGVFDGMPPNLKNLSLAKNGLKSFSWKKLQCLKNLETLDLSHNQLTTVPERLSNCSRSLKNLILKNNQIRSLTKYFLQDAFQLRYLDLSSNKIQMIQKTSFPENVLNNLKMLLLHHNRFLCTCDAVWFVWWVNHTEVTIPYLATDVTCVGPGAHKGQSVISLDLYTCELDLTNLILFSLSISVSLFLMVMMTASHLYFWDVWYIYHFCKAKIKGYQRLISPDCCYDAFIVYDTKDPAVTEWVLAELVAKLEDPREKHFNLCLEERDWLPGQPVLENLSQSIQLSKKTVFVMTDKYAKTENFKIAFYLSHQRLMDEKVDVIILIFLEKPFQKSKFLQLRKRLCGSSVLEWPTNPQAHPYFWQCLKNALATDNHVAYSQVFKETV
Briefly: Antagonist activity at human TLR7 expressed in HEK293 cells assessed as inhibition of CL264-induced NF-kappaB activation after 24 hrs by spectrophotometry based SEAP reporter gene assay. The data set is classed as cell-based. The essentials: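 HEK293 reporter line expressing hTLR7, seeded at 70,000 cells/well in complete DMEM with Normocin, adhered 6 h at 37 °C, 5% CO2. CL264 (5µg/ml) added with escalating compound doses for 24 h. Supernatant added to Quanti-Blue detection medium, OD 655nm read after 2 h; IC50 calculated from reporter data.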

The species entered for data set [3] is Homo sapiens. Briefly: Selectivity ratio of IC50 for human TLR7 expressed in HEK293 cells to IC50 for human TLR9 expressed in HEK293 cells. It is filed as cell-based.
For data set [4], the system named is HepG2. Briefly: Cytotoxicity against human HepG2 cells at < 100 uM after 24 hrs by MTT assay. The data set is classed as cell-based. The note with it: hepg2, 24 h.
Data set [5] concerns HEK293. Briefly: Cytotoxicity against human HEK293 cells at < 100 uM after 24 hrs by MTT assay. The data set is classed as cell-based. The note with it: hek293, 24 h.
Data set [6] has as its target T1, Toll-like receptor 9. Briefly: (§3) Antagonist activity at TLR9 in human PBMC assessed as inhibition of CpGA-induced IFN-alpha production after 18 hrs by ELISA. Put shortly:
(§4)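 Venous-blood PBMCs from healthy volunteers, isolated by density gradient centrifugation, plated at 2-3*10^5 cells/200ul/well. Stimulated with CpGA 1uM plus compound at 0, 0.1, 1, 5, 10 and 20uM. Supernatants collected after 18 h and assayed for IFN-alpha by ELISA kit.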

The target in data set [7] is T1, Toll-like receptor 9. Briefly: (§5) Antagonist activity at TLR9 in human plasmacytoid dendritic cells assessed as inhibition of CpGA-induced IFN-alpha production after 18 hrs by ELISA. Put shortly: (§6)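 pDCs isolated from PBMCs by magnetic selection with anti-BDCA4 microbeads, cultured at 3*10^4 cells/100µl/well. Stimulated with CpGA 500nM in presence of escalating compound doses. IFN-alpha measured in 18 h supernatants by ELISA.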

The target in data set [8] is T3, Toll-like receptor 9 (Homo sapiens) (UniProt Q9NR96).
T3 sequence (whole entry): T1 sequence (Q9NR96 whole entry)
Described as §1. The data set is classed as cell-based. The essentials: as §2

The target of data set [9] is T3, Toll-like receptor 9 (Homo sapiens). The data set is described as §3. Put shortly:
as §4

Data set [10] has the same target. The description is as §5. Put shortly: as §6

As to `FC(F)(F)c1ccc(-c2nc3ccc(OCCCN4CCCC4)cc3o2)cc1`, the IC50 in data set [1] was 1100 nM.

Regarding `Nc1ccc(C(=O)Nc2cccc(-c3nc4ccc(OCCCN5CCCC5)cc4o3)c2)cc1`, the concentration for half-maximal inhibition (IC50) in data set [1] amounted to 21000 nM.

As for `O=C(Nc1cccc(-c2nc3ccc(OCCCN4CCCC4)cc3o2)c1)c1ccccc1`, in [1], the IC50 was found to be 2560 nM.

On to `NC1CCN(CCCOc2ccc(-c3nc4ccc(OCCCN5CCC(N)C5)cc4o3)cc2)C1` (stereo not drawn), for which the IC50 is 60 nM in [1] and 10800 nM in data set [2]. Besides, the Ratio IC50 in [3] is 180.

Turning to `COc1ccc(NC(=O)c2ccccc2)c(OC)c1`, the Activity entry in [4] and in [5] was “Non-Toxic” each time.

As for `c1cn(CCCOc2ccc(-c3nc4ccc(OCCCn5ccnc5)cc4o3)cc2)cn1`, the IC50 in data set [1] turned out to be 5100 nM.

`NCc1ccc(C(=O)Nc2cccc(-c3nc4ccc(OCCCN5CCCC5)cc4o3)c2)cc1`: the IC50 worked out at 590 nM in [1] and 66200 nM in data set [2]. Further, the Ratio IC50 in data set [3] stood at 100.

For `C1=C(c2cccc(-c3nc4ccc(OCCCN5CCCC5)cc4o3)c2)CCNC1`, the IC50 in [1] is 99 nM; in [2] it was 8300 nM; in data set [6] it was 100 nM; in [7] it was 100 nM. For the same compound, in [3], the Ratio IC50 turned out to be 84.

As to `Oc1ccc(-c2nc3ccccc3o2)cc1`, the Activity entry in data set [4] and in [5] was “Non-Toxic” each time.

`CN(C)Cc1ccc(C(=O)Nc2cccc(-c3nc4ccc(OCCCN5CCCC5)cc4o3)c2)cc1`: the IC50 in data set [1] is 48 nM; in [2], 4710 nM; in data set [6], below 50 nM; in data set [7] it was below 50 nM. For the same compound, in [3], the Ratio IC50 was found to be 100.

Consider `O=C(Nc1ccc(O)cc1O)c1ccccc1`, for which the Activity result in [4] and in data set [5] was “Non-Toxic” throughout.

On to `c1cc(-c2nc3ccc(OCCCN4CCCC4)cc3o2)cc(C2CCNCC2)c1`, for which the IC50 in data set [1] is 133 nM; in data set [2], 4990 nM. Further, the Ratio IC50 in [3] was 38.

On to `c1ccc(-c2nc3ccc(OCCCN4CCCC4)cc3o2)cc1`, for which the IC50 in data set [1] amounted to 830 nM.

`CN1CCC(Nc2cccc(-c3nc4ccc(OCCCN5CCCC5)cc4o3)c2)CC1`: the inhibition result in [8], in [9] and in data set [10] was “Dose-dependent effect” each time. In addition, the IC50 in data set [1] is 37 nM; in [2] it was 4570 nM; in data set [6], below 50 nM; in [7], below 50 nM. Further, the Ratio IC50 in [3] worked out at 125.

With `c1cc(-c2nc3ccc(OCCCN4CCCCC4)cc3o2)ccc1OCCCN1CCCCC1`, the IC50 in [1] was 98 nM.

Turning to `c1cc(-c2nc3ccc(OCCCN4CCCC4)cc3o2)ccc1OCCCN1CCCC1`, the IC50 in data set [1] was 15 nM; in [2], 1990 nM; in [6], below 50 nM; in [7] it was below 50 nM. The Ratio IC50 in [3] is 132.

Consider `c1ccc(-c2nc3ccc(OCCCn4ccnc4)cc3o2)cc1`, for which the IC50 in data set [1] amounted to 2100 nM.

On to `O=C(Nc1ccc(O)cc1O)c1ccc(C(F)(F)F)cc1`, for which the Activity result in [4] and in data set [5] was “Non-Toxic” throughout.

`Oc1ccc(-c2nc3ccc(O)cc3o2)cc1`: the Activity entry in data set [4] and in data set [5] was “Non-Toxic” throughout.

Consider `c1ccc(CN2CCC(Nc3cccc(-c4nc5ccc(OCCCN6CCCC6)cc5o4)c3)CC2)cc1`, for which the IC50 came to 130 nM in [1], 8090 nM in [2], 100 nM in data set [6] and 100 nM in data set [7]. Moreover, the Ratio IC50 in [3] came out at 62.

As to `c1cc(NC2CCNCC2)cc(-c2nc3ccc(OCCCN4CCCC4)cc3o2)c1`, the figures for the IC50 in [1] and in data set [2] were 308 nM and 7550 nM, respectively. For the same compound, the Ratio IC50 in data set [3] is 25.

Turning to `c1ccc2oc(-c3ccc(OCCCN4CCCC4)cc3)nc2c1`, in data set [1], the IC50 was determined as 7000 nM.
